Data taken from ChEMBL document CHEMBL5724801, “EUbOPEN Chemogenomics Library - Multiplex” (2024).
Where “and” joins values, the source holds several entries; their conditions need not be identical. Identical values can stand only once.

Test system: U2OS
Test: Multiplex assay against U2OS
Assay type: toxicity, cell-based
Details: human
Method in brief: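 At seeding, live cells were stained with Hoechst33342, BioTracker Green Microtubule Cytoskeleton Dye, MitoTracker Red and Annexin V Alexa Fluor 680. After compound addition they were imaged on a CQ1 microscope at 37°C and 5% CO2, and CellPathfinder machine-learning gating sorted them into Hoechst high-intensity objects or normal cells, with normal cells further split into healthy, pyknosed or fragmented nuclei and pyknosed cells into mitotic or apoptotic. Tubulin, mitochondrial-mass and membrane-permeability phenotypes are given as per cents of cells with healthy nuclei.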

[1] = 12 h, 1 µM, compound concentration 1 uM
[2] = 12 h, 10 µM, compound concentration 10 uM
[3] = 24 h, 1 µM, compound concentration 1 uM
[4] = 24 h, 10 µM, compound concentration 10 uM
[5] = 48 h, 1 µM, compound concentration 1 uM
[6] = 48 h, 10 µM, compound concentration 10 uM

In the case of `COCCn1c(C)c(C)s/c1=N\C(=O)C1C(C)(C)C1(C)C`, the “Population Apoptotic (%)” value [1] is reported as 88% and 71%, the “Population Fragmented Nuclei (%)” value [1] is reported as 24% and 20% and the “Population Healthy Nuclei (%)” value [1] is reported as 69% and 74%. For the same compound, the “Population Hoechst High Intensity Objects (%)” value [1] was 0%, the “Population Membrane Permeable-Phenotype (%)” value [1] was 8% and 11% and the “Population Mitochondria Different-Phenotype (%)” value [1] was 1% and 3%. The “Population Mitotic Cells (%)” value [1] was 11% and 28%, the “Population Normal (%)” value [1] was 99% and 100% and the “Population Pyknosed Nuclei (%)” value [1] was 6% and 5%. For the same compound, the “Population Tubulin-Different-Phenotype (%)” value [1] was 3% and 5%, the “Total Cell Count” value [1] was 271 and 135 and the “Population Apoptotic (%)” value [2] was 73% and 80%. For the same compound, the “Population Fragmented Nuclei (%)” value [2] was 33% and 20%, the “Population Healthy Nuclei (%)” value [2] was 52% and 68% and the “Population Hoechst High Intensity Objects (%)” value [2] was 2% and 0%. The “Population Membrane Permeable-Phenotype (%)” value [2] was 10% and 9%, the “Population Mitochondria Different-Phenotype (%)” value [2] was 4% and 3% and the “Population Mitotic Cells (%)” value [2] was 26% and 20%. The “Population Normal (%)” value [2] was 97% and 100%, the “Population Pyknosed Nuclei (%)” value [2] was 13% and 11% and the “Population Tubulin-Different-Phenotype (%)” value [2] was 5% and 4%. The “Total Cell Count” value [2] was 220 and 135, the “Population Apoptotic (%)” value [3] was 89% and 83% and the “Population Fragmented Nuclei (%)” value [3] was 18%. For the same compound, the “Population Healthy Nuclei (%)” value [3] was 75% and 77%, the “Population Hoechst High Intensity Objects (%)” value [3] was 0% and the “Population Membrane Permeable-Phenotype (%)” value [3] was 5% and 9%. The “Population Mitochondria Different-Phenotype (%)” value [3] was 3%, the “Population Mitotic Cells (%)” value [3] was 10% and 16% and the “Population Normal (%)” value [3] was 99%. The “Population Pyknosed Nuclei (%)” value [3] was 6% and 3%, the “Population Tubulin-Different-Phenotype (%)” value [3] was 2% and 4% and the “Total Cell Count” value [3] was 314 and 157. For the same compound, the “Population Apoptotic (%)” value [4] was 80% and 88%, the “Population Fragmented Nuclei (%)” value [4] was 28% and 21% and the “Population Healthy Nuclei (%)” value [4] was 58% and 66%. For the same compound, the “Population Hoechst High Intensity Objects (%)” value [4] was 1%, the “Population Membrane Permeable-Phenotype (%)” value [4] was 8% and 10% and the “Population Mitochondria Different-Phenotype (%)” value [4] was 8% and 1%. For the same compound, the “Population Mitotic Cells (%)” value [4] was 19% and 11%, the “Population Normal (%)” value [4] was 98% and the “Population Pyknosed Nuclei (%)” value [4] was 12%. The “Population Tubulin-Different-Phenotype (%)” value [4] was 2% and 9%, the “Total Cell Count” value [4] was 257 and 141 and the “Population Apoptotic (%)” value [5] was 94% and 100%. For the same compound, the “Population Fragmented Nuclei (%)” value [5] was 12% and 15%, the “Population Healthy Nuclei (%)” value [5] was 79% and the “Population Hoechst High Intensity Objects (%)” value [5] was 1%. For the same compound, the “Population Membrane Permeable-Phenotype (%)” value [5] was 5% and 9%, the “Population Mitochondria Different-Phenotype (%)” value [5] was 2% and 1% and the “Population Mitotic Cells (%)” value [5] was 5% and 0%. For the same compound, the “Population Normal (%)” value [5] was 98%, the “Population Pyknosed Nuclei (%)” value [5] was 8% and 4% and the “Population Tubulin-Different-Phenotype (%)” value [5] was 4% and 5%. For the same compound, the “Total Cell Count” value [5] was 459 and 218, the “Population Apoptotic (%)” value [6] was 81% and 96% and the “Population Fragmented Nuclei (%)” value [6] was 22% and 15%. The “Population Healthy Nuclei (%)” value [6] was 62% and 71%, the “Population Hoechst High Intensity Objects (%)” value [6] was 2% and 1% and the “Population Membrane Permeable-Phenotype (%)” value [6] was 11% and 4%. For the same compound, the “Population Mitochondria Different-Phenotype (%)” value [6] was 4%, the “Population Normal (%)” value [6] was 97% and 98% and the “Population Pyknosed Nuclei (%)” value [6] was 14% and 12%. The “Population Tubulin-Different-Phenotype (%)” value [6] was 5% and 2% and the “Total Cell Count” value [6] was 305 and 206.
